High-throughput results from PubChem BioAssay.
This is a sample that favours compounds with a hit; in the whole collection about 4.1% have one here.
MrgX1 ag = agonists of human MrgX1 receptor, primary screen, HEK293 cells, Fluo-4 calcium flux. Mas-related G-protein coupled receptor member X1 (Homo sapiens), Q96LB2. Fluo-4 calcium fluorescence, agonist mode; hits give high values. B-score at 10 µM. hit rate 0.44% among 310,000. AID 588627, 2011;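 active = calcium response B-score plate-corrected fluorescence ratio at least 3 library SD, with starting fluorescence B-score inside 5 SD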
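Assay system: MrgX1-expressing HEK293 cells / Amount: fifteen thousand cells per well / Doses: test compound in the initial addition of three / Timing: cells plated overnight, dye loaded 0.5 h 37 °C, 0.5 h room temperature / Technique: kinetic calcium dye fluorescence, Fluo-4 NW / Control set: positive and negative controls per plate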
RGS4 pot = RGS4 potentiators or activators, primary screen, cell-based, HEK293 M3R inducible RGS4, calcium flux; carbachol calcium flux Fluo4; hits give low values; AID 463111, 2010; B-score at 10 µM; hit rate 0.92% among 310,000;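 active = B-score of the integrated calcium signal more than 4 SD below the library mean, with starting fluorescence not abnormally high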;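 also: negative B-score means reduced calcium response which marks RGS4 activation or potentiation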
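test system = HEK293 cells with stable M3R and inducible RGS4 | schedule = recording 10 s baseline at 1 Hz, 100 s post-agonist | technique = Fluo4-AM (2 µM) calcium-flux fluorescence, kinetic read | measure = Agonist-evoked peak-minus-minimum fluorescence over baseline, integrated ratio, B score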
Kir21 block = inhibitors of mouse Kir2.1 inward-rectifier potassium channel; Inward rectifier potassium channel 2 (Mus musculus), P35561; HEK293-Kir2.1, FluxOR thallium flux fluorescence; hits give low values; B-score at 10 µM; hit rate 0.85% among 310,000; AID 1672, 2009;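 active = fluorescence ratio B-score at or below minus 3 SD of library scores, with starting-brightness B-score within 2 SD, cut at about -4.2 in these data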;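 also: channel flux triggered by added potassium and thallium sulfate stimulus; B-score of peak minus minimum fluorescence over baseline after thallium stimulus; more negative B-score means stronger Kir2.1 block with less thallium influx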
Target sequence (P35561 whole entry, looked up): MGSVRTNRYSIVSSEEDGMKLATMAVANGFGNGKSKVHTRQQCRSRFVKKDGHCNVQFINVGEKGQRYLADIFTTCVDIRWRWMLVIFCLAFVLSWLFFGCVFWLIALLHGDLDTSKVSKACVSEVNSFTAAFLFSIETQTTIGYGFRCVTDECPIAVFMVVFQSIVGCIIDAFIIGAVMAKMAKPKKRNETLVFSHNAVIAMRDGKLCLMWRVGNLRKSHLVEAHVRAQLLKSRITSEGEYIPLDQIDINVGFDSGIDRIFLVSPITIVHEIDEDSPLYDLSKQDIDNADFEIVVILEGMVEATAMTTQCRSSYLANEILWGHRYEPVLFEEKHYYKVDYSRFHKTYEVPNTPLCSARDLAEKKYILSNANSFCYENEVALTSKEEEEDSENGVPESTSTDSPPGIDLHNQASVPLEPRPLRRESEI
RGS4 inh = RGS4 inhibitors, primary screen, cell-based, HEK293 M3R inducible RGS4, calcium flux; B-score at 10 µM; Regulator of G-protein signaling 4 (Homo sapiens), P49798; Fluo-4 calcium flux; hits give high values; triggered by carbachol at its EC20; hit rate 0.45% among 310,000;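 active = B-score, a plate-corrected calcium signal, over three deviations above library mean, with baseline fluorescence within five deviations of library mean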;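 also: RGS4 expression induced by doxycycline in cells with stable M3 receptor; B-score is computed from the integrated fluorescence ratio over baseline after carbachol; higher B-score means a larger calcium signal and so more RGS4 inhibition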
MrgX1 PAM = positive allosteric modulators of MrgX1, primary screen, HEK293 cells, Fluo-4 calcium flux | FDSS; hits give high values | B-score at 10 µM | hit rate 0.63% among 310,000;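 active = plate-corrected calcium response at least 3 library SD above typical, normal starting fluorescence, not activating the receptor alone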;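 also: compound read alongside a low EC10 to EC30 dose of BAM8-22 agonist; peak minus trough fluorescence over baseline measured at the second addition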
MrgX1 antag = antagonists of human MrgX1 receptor, primary screen, HEK293 cells, Fluo-4 calcium flux | Mas-related G-protein coupled receptor member X1 (Homo sapiens), Q96LB2 | BAM8-22 antagonism; hits give low values | B-score at 10 µM | hit rate 1.3% among 310,000 | AID 588676, 2011;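 active = calcium-response B-score plate-corrected more than 3 library SD below zero, starting fluorescence within 5 deviations, no agonist response on first addition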;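 also: peak minus trough fluorescence over baseline after final BAM8-22 challenge near maximal dose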
MrgX1 ant reconf = MrgX1 receptor antagonists, duplicate retest, confirmation, HEK293 cells, Fluo-4 calcium flux | shares compounds with MrgX1 antag | BAM8-22 calcium flux; hits give low values | remaining BAM8-22 calcium response % of control (hits give low values), % at 10 µM | hit rate 19% among 2,300 | AID 602420, 2012;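 active = remaining agonist calcium response no higher than 100% minus 3 SD of agonist-only control wells, with starting fluorescence near control levels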;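 also: agonist BAM8-22 given at a near maximal EC90 to ECmax level; peak minus minimum fluorescence divided by baseline after agonist addition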
HEK293 Ca flux = nonspecific calcium signal in parental HEK293, confirmation, counter-screen for MrgX1 antagonist project, parental HEK293 cells, Fluo-4 calcium flux. shares compounds with MrgX1 antag. Fluo-4 calcium fluorescence, FDSS. fluorescence ratio F(max-min)/F0 at 10 µM. hit rate 2% among 4,000. AID 624111, 2012;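 active = duplicate-averaged calcium fluorescence ratio at least three times the standard deviation of buffer wells, a nonspecific response in parental cells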
HEK293 Ca counter = calcium response in parental HEK293 cells, primary screen, counter-screen for MrgX1 allosteric activator project, cell-based, Fluo-4 calcium flux, duplicate; shares compounds with MrgX1 antag; Fluo-4 fluorescence ratio; hits give high values; fluorescence ratio F(max-min)/F0 at 10 µM; hit rate 0.4% among 4,000;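 active = calcium fluorescence ratio, averaged over duplicates, at least 3 SD of the buffer-well ratio, meaning a nonspecific response in receptor-free cells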;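 also: untransfected parental HEK293 lacking MrgX1 used as counterscreen for MrgX1 allosteric activators; fluorescence change taken during the second addition on a kinetic imager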
HEK293 Ca cntr2 = calcium response in parental HEK293 cells, primary screen, counter-screen for MrgX1 agonist project, cell-based, Fluo-4 calcium flux, duplicate, agonist mode; fluorescence ratio F(max-min)/F0 at 10 µM; Fluo-4 calcium fluorescence (FDSS); hits give high values; hit rate 8.7% among 4,000; shares compounds with MrgX1 antag;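 active = calcium fluorescence ratio at least three times the spread of buffer wells, meaning a non-specific response in parental cells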
An asterisk follows results filed as active; i = inactive; nt = no result given.

SMILES | MrgX1 ag | RGS4 pot | Kir21 block | RGS4 inh | MrgX1 PAM | MrgX1 antag | MrgX1 ant reconf | HEK293 Ca flux | HEK293 Ca counter | HEK293 Ca cntr2
COc1ccc(CN(C)Cc2nc(Cc3ccccc3Cl)no2)cc1OC | i | i | -2.6 | i | i | i | nt | nt | nt | nt
COc1ccc(NS(=O)(=O)c2cc3c(cc2C)NC(=O)CO3)c(OC)c1 | i | i | -1.3 | i | i | -4.9* | i | i | i | i
CN(CC(=O)Nc1nc2ccccc2s1)S(=O)(=O)c1ccccc1 | i | i | 0.31 | i | i | i | nt | nt | nt | nt
Cc1c(/C=N/Nc2ccc(C(=O)O)cc2)c2ccccc2n1C | i | i | 0.31 | i | i | i | nt | nt | nt | nt
O=C(O)Cn1nc(-c2ccccc2)cc1-c1ccccc1 | i | i | 1.4 | i | i | -5.6* | i | i | i | i
CN(C(=O)c1ccc([N+](=O)[O-])cc1)c1ccccc1C(=O)NCc1ccccc1 | i | i | -0.41 | i | i | i | nt | nt | nt | nt
COc1ccccc1NS(=O)(=O)c1ccc(-c2cnc(C3CC3)o2)cc1 | i | i | -1.1 | i | i | -5.2* | i | i | i | i
COc1cc(NC(=S)NC(=O)c2ccc(C(C)(C)C)cc2)ccc1NC(=O)c1cccs1 | i | i | -0.02 | i | i | -6.2* | 81%* | i | i | i
COc1cc(OC)c(OC)cc1CN1CCN(c2ccc(F)cc2)CC1 | i | i | -0.42 | i | i | i | nt | nt | nt | nt
COc1ccc(-c2nc3ccccc3c(=O)n2CCOc2c(C)cccc2C)cc1 | i | i | -0.97 | i | i | -4.6* | i | 0.2* | i | i
O=C(CSc1ncn[nH]1)NCCc1ccc(Cl)cc1 | i | i | 2 | i | i | i | nt | nt | nt | nt
CCOC(=O)c1csc(NC(=O)CCSc2ccccc2)n1 | i | i | 0.49 | i | i | -5.3* | i | i | i | i
CC1CCC(NC(=O)COC(=O)C2CC3CCCC(C2)C3=O)CC1 (centres undefined) | i | i | -0.18 | i | i | -7.9* | i | i | i | i
COc1ccc(C2=NN(c3ccc(C=O)cc3)C(c3ccccc3)C2)cc1 (centres undefined) | i | i | -0.05 | i | i | i | nt | nt | nt | nt
CC(O)CNc1nc2c(c(=O)n(Cc3ccc(Cl)c(Cl)c3)c(=O)n2C)n1C (centres undefined) | i | i | -0.96 | i | i | i | nt | nt | nt | nt
C=CCN1C(=O)CSc2ccc(C(=O)NCc3ccc(F)cc3)cc21 | i | i | -1.8 | i | i | i | nt | nt | nt | nt
O=c1c2ccccc2nc2c3ccccc3c(NCc3cccnc3)nn12 | i | i | -0.16 | i | i | i | nt | nt | nt | nt
